From ChEMBL document CHEMBL3425449, “Identification of MK-8133: An orexin-2 selective receptor antagonist with favorable development properties” (Bioorg Med Chem Lett, 2015)
≈ marks a conversion by molar mass, not a printed value. Calls of active or inactive are those of the source. The rule behind the calls is not given here.

How the values were obtained:
[1] = target: T1, Orexin/Hypocretin receptor type 1 (Homo sapiens, UniProt O43613); experiment: Antagonist activity against human OX1R expressed in CHOK1 cells assessed as inhibition of orexin A-induced […] Ca2+ mobilization by FLIPR assay; assay type: functional, cell-based, CHO-K1
T1 sequence (O43613 whole entry): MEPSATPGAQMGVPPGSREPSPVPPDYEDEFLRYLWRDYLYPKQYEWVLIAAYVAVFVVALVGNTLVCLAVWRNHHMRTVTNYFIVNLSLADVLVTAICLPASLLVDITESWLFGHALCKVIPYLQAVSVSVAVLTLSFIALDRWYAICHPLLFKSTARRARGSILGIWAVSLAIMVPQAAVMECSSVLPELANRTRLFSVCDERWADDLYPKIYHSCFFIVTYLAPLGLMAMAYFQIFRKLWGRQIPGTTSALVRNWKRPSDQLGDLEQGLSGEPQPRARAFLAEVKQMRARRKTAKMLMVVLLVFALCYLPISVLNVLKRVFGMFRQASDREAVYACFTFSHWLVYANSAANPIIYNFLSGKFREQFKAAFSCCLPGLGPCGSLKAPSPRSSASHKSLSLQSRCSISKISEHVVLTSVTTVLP
Summary of the method: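 Cell-based FLIPR assay measuring Ca2+ flux as the functional read-out of orexin receptor antagonism. Target is the human orexin receptor expressed in CHO-K1 cells.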

[2] = test system: CHO-K1; experiment: Selectivity index, ratio of IC50 for human OX1R expressed in CHOK1 cells to IC50 for human OX2R expressed in CHOK1 cells by FLIPR assay; assay type: cell-based
Summary of the method: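 Ratio of OX1R FLIPR IC50 to OX2R FLIPR IC50. Both come from Ca2+-flux assays on human orexin receptors expressed in CHO-K1 cells, each averaged over n ≥ 2 experiments.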

[3] = Intrinsic clearance in human microsomes; assay type: ADME, Microsome
[4] = Solubility of the compound at pH 7; assay type: physicochemical; conditions: buffer, read-out: solubility
[5] = Lipophilicity, log D of the compound by HPLC method; assay type: physicochemical; conditions: read-out: logD
[6] = Oral bioavailability in Wistar Han rat at 10 mg/kg; assay type: ADME, organism-based; conditions: in vivo
Summary of the method: (§1)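 Pharmacokinetics in Wistar Han rats (n = 2) after intravenous and oral dosing. Oral dose was 10 mg/kg in PEG400:Tween80/water 40:10:50. IV dose was 2 mg/kg in DMSO/PEG400/water 20:60:20.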

[7] = Half life in Wistar Han rat at 10 mg/kg, po or 2 mg/kg, iv; assay type: ADME, organism-based; conditions: in vivo; summary of the method: as §1
[8] = Clearance in Wistar Han rat at 10 mg/kg, po or 2 mg/kg, iv; assay type: ADME, organism-based; conditions: in vivo; summary of the method: as §1
[9] = Volume of distribution at steady state in Wistar Han rat at 10 mg/kg, po or 2 mg/kg, iv; assay type: ADME, organism-based; conditions: in vivo, read-out: Vdss; summary of the method: as §1
[10] = Oral bioavailability in dog at 10 mg/kg; assay type: ADME, organism-based, Canis lupus familiaris; conditions: in vivo
Summary of the method: (§2)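 Dog pharmacokinetics determined after intravenous and oral administration.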

[11] = Half life in dog at 10 mg/kg, po or 2 mg/kg, iv; assay type: ADME, organism-based, Canis lupus familiaris; conditions: in vivo; summary of the method: as §2
[12] = Clearance in dog at 10 mg/kg, po or 2 mg/kg, iv; assay type: ADME, organism-based, Canis lupus familiaris; conditions: in vivo; summary of the method: as §2
[13] = Volume of distribution at steady state in dog at 10 mg/kg, po or 2 mg/kg, iv; assay type: ADME, organism-based, Canis lupus familiaris; conditions: in vivo, read-out: Vdss; summary of the method: as §2
[14] = Unbound fraction in human plasma at 1 uM; assay type: ADME, cell-free
Summary of the method: (§3)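 Plasma protein binding measured at a compound concentration of 1 µM. Reported as percent unbound fraction in human, rat, dog and monkey plasma.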

[15] = Unbound fraction in rat plasma at 1 uM; assay type: ADME, cell-free; summary of the method: as §3
[16] = Unbound fraction in dog plasma at 1 uM; assay type: ADME, cell-free, Canis lupus familiaris; summary of the method: as §3
[17] = Unbound fraction in monkey plasma at 1 uM; assay type: ADME, cell-free, Macaca mulatta; conditions: rhesus monkey; summary of the method: as §3
[18] = Permeability in pig LLC-PK1 cells; assay type: ADME, cell-based, Sus scrofa; conditions: read-out: permeability
Summary of the method: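 Passive permeability measured in LLC-PK1 cells and expressed in cm/s.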

[19] = test system: P-gp; experiment: Substrate activity at rat P-gp assessed as efflux ratio in cell based assay; assay type: ADME; conditions: not told
[20] = test system: P-gp; experiment: Substrate activity at human P-gp assessed as efflux ratio in cell based assay; assay type: ADME; conditions: not told
[21] = Ratio of drug level in CSF to plasma in rat; assay type: ADME; conditions: CSF and plasma
[22] = species: Homo sapiens; experiment: Inhibition of CYP450 (unknown origin)
[23] = Induction of CYP450 (unknown origin); assay type: ADME; conditions: human
[24] = Solubility of the compound at pH 7.4; assay type: physicochemical; conditions: buffer
[25] = test system: Mus musculus; experiment: Sleep promoting activity in mouse assessed as reduction of active wake at 30 mg/kg, po dosed for 5 consecutive days measured after 1 hr; assay type: functional, organism-based; design: dose 30 mg/kg
Summary of the method: (§4)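 Sleep architecture recorded in ambulatory mice (wild-type N = 7; OX2R KO N = 6) implanted with radio-telemetry transmitters for ECoG and EMG. Compound given at 30 mg/kg po; vehicle was 20% Vitamin E TPGS po. Balanced cross-over design over 5 consecutive treatment days. Read-out is mean within-subject change versus vehicle in active wake, SWS and REM.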

[26] = test system: Mus musculus; experiment: Sleep promoting activity in mouse assessed as increase in slow wave sleep at 30 mg/kg, po dosed for 5 consecutive days measured after 1 hr; assay type: functional, organism-based; design: dose 30 mg/kg; summary of the method: as §4
[27] = test system: Mus musculus; experiment: Sleep promoting activity in mouse assessed as effect on REM sleep at 30 mg/kg, po dosed for 5 consecutive days measured after 1 hr; assay type: functional, organism-based; design: dose 30 mg/kg; summary of the method: as §4
[28] = test system: Mus musculus; experiment: Sleep promoting activity in OX2R knock out mouse with targeted disruption of the Hcrtr2 gene assessed as effect on active wake at 30 mg/kg, po dosed for 5 consecutive days measured after 1 hr; assay type: functional, organism-based; design: dose 30 mg/kg; summary of the method: as §4
[29] = test system: Mus musculus; experiment: Sleep promoting activity in OX2R knock out mouse with targeted disruption of the Hcrtr2 gene assessed as effect on slow wave sleep at 30 mg/kg, po dosed for 5 consecutive days measured after 1 hr; assay type: functional, organism-based; design: dose 30 mg/kg; summary of the method: as §4
[30] = test system: Mus musculus; experiment: Sleep promoting activity in OX2R knock out mouse with targeted disruption of the Hcrtr2 gene assessed as effect on REM sleep at 30 mg/kg, po dosed for 5 consecutive days measured after 1 hr; assay type: functional, organism-based; design: dose 30 mg/kg; summary of the method: as §4
[31] = test system: Rattus norvegicus; experiment: Sleep promoting activity in rat assessed as reduction of active wake at 1 and 3 mg/kg, po dosed for 3 consecutive days measured after 2 hrs; assay type: functional, organism-based; design: dose 3 mg/kg
Summary of the method: (§5)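 Rats implanted with radio-telemetry ECoG/EMG transmitters and recorded while ambulatory. Dosed at 1 and 3 mg/kg po or with vehicle (20% Vitamin E TPGS) in a balanced cross-over over 3 consecutive days. Active wake, SWS and REM were scored in the 2 h after dosing as within-subject change versus vehicle.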

[32] = test system: Rattus norvegicus; experiment: Sleep promoting activity in rat assessed as increase in slow wave sleep at 1 and 3 mg/kg, po dosed for 3 consecutive days measured after 2 hrs; assay type: functional, organism-based; design: dose 3 mg/kg; summary of the method: as §5
[33] = test system: Rattus norvegicus; experiment: Sleep promoting activity in rat assessed as increase in REM sleep at 1 and 3 mg/kg, po dosed for 3 consecutive days measured after 2 hrs; assay type: functional, organism-based; design: dose 3 mg/kg; summary of the method: as §5
[34] = test system: Canis familiaris; experiment: Sleep promoting activity in beagle dog assessed as reduction of active wake at 0.01 and 0.05 mg/kg, po dosed for 5 consecutive days; assay type: functional, organism-based; design: dose 0.05 mg/kg; conditions: Canis lupus familiaris
Summary of the method: (§6)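 Beagles implanted with radio-telemetry ECoG/EMG transmitters received 0.01 and 0.05 mg/kg po or vehicle (20% Vitamin E TPGS). Balanced cross-over design over 5 consecutive days. Active wake, NREM I, NREM II (including delta sleep) and REM were scored as mean within-subject change versus vehicle.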

[35] = test system: Canis familiaris; experiment: Sleep promoting activity in beagle dog assessed as increase in non-REM NREM1 sleep at 0.01 and 0.05 mg/kg, po dosed for 5 consecutive days; assay type: functional, organism-based; design: dose 0.05 mg/kg; conditions: Canis lupus familiaris; summary of the method: as §6
[36] = test system: Canis familiaris; experiment: Sleep promoting activity in beagle dog assessed as increase in REM2 sleep at 0.01 and 0.05 mg/kg, po dosed for 5 consecutive days; assay type: functional, organism-based; design: dose 0.05 mg/kg; conditions: Canis lupus familiaris, in the assay text read “NREM2 sleep” for “REM2 sleep”; summary of the method: as §6
[37] = test system: Canis familiaris; experiment: Sleep promoting activity in beagle dog assessed as increase in delta sleep at 0.01 and 0.05 mg/kg, po dosed for 5 consecutive days; assay type: functional, organism-based; design: dose 0.05 mg/kg; conditions: Canis lupus familiaris; summary of the method: as §6
[38] = test system: Canis familiaris; experiment: Sleep promoting activity in beagle dog assessed as increase in REM sleep at 0.01 and 0.05 mg/kg, po dosed for 5 consecutive days; assay type: functional, organism-based; design: dose 0.05 mg/kg; conditions: Canis lupus familiaris; summary of the method: as §6

For C[C@@H]1CC[C@@H](Oc2cc(C#N)ccn2)CN1C(=O)c1ccccc1-c1ncccn1, the IC50 [1] was 4.9 µM, the Ratio IC50 [2] was 174 and the CLint scaled [3] was 17 mL/min/kg. The solubility [4] was 183 µM (≈ 73.1 µg/mL), the logD [5] was 2.9 and the bioavailability [6] was 80%. For the same compound, the half-life [7] was 4.3 h, the clearance [8] was 37 mL/min/kg and the Vd [9] was 1.3 L/kg. It also gave a bioavailability [10] of 53%, a half-life [11] of 0.8 h and a clearance [12] of 15 mL/min/kg. For the same compound, the Vd [13] was 0.97 L/kg, the fraction unbound at 1 µM [14] was 0.028 and the fraction unbound at 1 µM [15] was 0.076. The fraction unbound at 1 µM [16] was 0.166, the fraction unbound at 1 µM [17] was 0.239 and the Papp [18] was 33 ×10⁻⁶ cm/s. The efflux ratio [19] was 2.3, the efflux ratio [20] was 0.7 and the Kp [21] was 0.1. The inhibition [22] was “inactive”, the Activity [23] was “Not Active” and the solubility [24] was 250 µg/mL (≈ 626 µM). The Activity [25] was “Active”, the Activity [26] was “Active” and the Activity [27] was “inactive”. For the same compound, the Activity [28] was “inactive”, the Activity [29] was “inactive” and the Activity [30] was “inactive”. For the same compound, the Activity [31] was “Active”, the Activity [32] was “Active” and the Activity [33] was “Active”. For the same compound, the Activity [34] was “Dose-dependent effect”, the Activity [35] was “Dose-dependent effect” and the Activity [36] was “Dose-dependent effect”. For the same compound, the Activity [37] was “Dose-dependent effect” and the Activity [38] was “Active”.
